Screening data as filed in PubChem.
This is a sample that favours compounds with a hit; in the whole collection about 1.2% have one here.
hK5 inh = blocks human kallikrein 5 protease activity; Q9Y337; recombinant hK5, fluorogenic AMC substrate cleavage; inhibition, % at 5 µM; 210,000 tested, 0.59% active; AID 873;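 active = inhibition of 40% or more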;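 note: 0% = enzyme controls without compound and 100% = no-enzyme blanks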
Target sequence (Q9Y337 67-293 limits assumed): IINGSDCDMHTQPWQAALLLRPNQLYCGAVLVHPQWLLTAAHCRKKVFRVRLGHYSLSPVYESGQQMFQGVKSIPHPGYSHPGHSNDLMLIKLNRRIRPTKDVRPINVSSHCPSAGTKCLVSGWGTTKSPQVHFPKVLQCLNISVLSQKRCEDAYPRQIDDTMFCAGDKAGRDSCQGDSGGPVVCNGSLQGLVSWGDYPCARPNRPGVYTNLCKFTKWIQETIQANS
FXIIa inh 1536 = inhibitors of human coagulation factor XIIa; 220,000 tested, 0.3% active; inhibition, % at 5 µM; P00748; AID 800; purified FXIIa, Boc-QGR-AMC fluorogenic substrate, 2 h; in the data active = inhibition above about 40%;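 note: 0% = enzyme with no compound and 100% = blank without enzyme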
Redox H2O2 prof = compounds producing H2O2 with reducing agent – biochemical, NIH compound library profiling, artefact control for MLSCN library redox annotation, primary screen; DTT-dependent redox cycling H2O2, phenol red/HRP absorbance; 100% = 100 µM peroxide control, 0% = buffer; activation, % at 10 µM; 200,000 tested, 0.03% active;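 active = activation of at least 50% relative to the plate's high and low controls in the primary single-dose screen; inactive = activation below 50%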;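 note: compound incubated with DTT at 0.8 mM final as the reducing agent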
S1P3 antag = blocks the human S1P3 receptor. Q99500. inhibition, % at 4.98 µM. 170,000 tested, 0.27% active. CHO S1P3 NFAT-BLA reporter, FRET fluorescence, antagonist mode;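 active = inhibition above the plate cutoff, the mean inhibition of test wells on that plate plus 3 SD, cut at about 28% in these data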;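 note: cells challenged with S1P at its EC80 of 0.8 µM; blue over green emission ratio from cleaved BLA substrate after 4 h stimulation; 0% = S1P-stimulated wells and 100% = unstimulated DMSO-only wells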
Target sequence (Q99500 whole entry, looked up): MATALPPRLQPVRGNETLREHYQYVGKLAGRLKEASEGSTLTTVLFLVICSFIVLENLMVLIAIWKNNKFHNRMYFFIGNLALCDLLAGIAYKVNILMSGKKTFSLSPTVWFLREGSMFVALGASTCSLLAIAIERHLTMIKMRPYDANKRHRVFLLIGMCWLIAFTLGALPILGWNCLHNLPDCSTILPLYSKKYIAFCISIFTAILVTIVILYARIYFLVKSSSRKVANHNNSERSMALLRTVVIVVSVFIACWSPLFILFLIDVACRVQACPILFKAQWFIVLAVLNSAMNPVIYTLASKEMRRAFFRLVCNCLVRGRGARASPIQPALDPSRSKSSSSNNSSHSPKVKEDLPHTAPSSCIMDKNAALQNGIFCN
thrombin 1536 = inhibitors of human thrombin; 220,000 tested, 0.26% active; alpha-thrombin, Boc-VPR-AMC fluorogenic substrate cleavage; inhibition, % at 5 µM;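 active = inhibition at or above 40%; inactive = inhibition below 40%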;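 note: 0% = enzyme with no compound and 100% = wells without enzyme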
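System: Human alpha-thrombin protein | Medium: pH 7.5 Tris (50 mM) with NaCl 150 mM, Tween 20 0.05% | Times: Enzyme reaction carried out at room temperature | Detection: AMC fluorescence, 355/460 nm | Evaluation: Percent inhibition scaled between no-compound controls and no-enzyme blanks | Benchmarks: Enzyme without compound as high, wells lacking enzyme as low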
FXIa inh 1536 = factor XIa (human) inhibition | 220,000 tested, 0.14% active | P03951 | inhibition, % at 5 µM | AID 798 | purified FXIa, Boc-Glu-Ala-Arg-AMC fluorogenic substrate;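 active = inhibition of at least 40%; inactive = inhibition below 40%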;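 note: fluorescence of freed AMC excited at 355 nm; 0% = enzyme without compound and 100% = no enzyme blank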
Numbers without * were called inactive; x = no result given.

SMILES	hK5 inh	FXIIa inh 1536	Redox H2O2 prof	S1P3 antag	thrombin 1536	FXIa inh 1536
COC(=O)c1ccccc1NC(=O)CN(C)S(=O)(=O)c1ccc(OC)c(C)c1	119*	4	0	-10	2	-4
CCOc1ccc2nc(NC(=O)Nc3cccs3)sc2c1	-15	8	0	58*	-2	-1
COc1ccc(CC(=O)Nc2ccccc2N2CCOCC2)cc1OC	4	7	-1	-4	-5	2
CC(O)CN=c1cc(-c2ccccc2)oc2ccc(Cl)cc12 (stereo not drawn)	68*	16	3	x	15	-4
Cc1nc2cc(C(=O)N3c4ccccc4CC3C)ccc2s1 (stereo not drawn)	-6	3	-1	6	-15	-1
CCn1cc(C(=O)NCc2cccnc2)c(=O)c2cc(F)c(N3CCN(C(=O)c4ccco4)CC3)cc21	4	41*	0	x	1	15
O=C(COC(=O)c1ccc([N+](=O)[O-])s1)Nc1cccc(S(=O)(=O)NC2=NCCCCC2)c1	2	6	x	1	45*	6
CNC(=O)/C(C#N)=C/c1cc(C)n(-c2ccc(N3CCOCC3)cc2)c1C	44*	2	x	-17	-7	-9
CC(C)c1ccc(C(N)=S)cc1	-8	3	-1	-5	-16	-9
COC(=O)CCCCCCCCC(O)CN(C)C (stereo not drawn)	2	7	x	7	1	3
COc1ccc(S(=O)(=O)n2nc(OC(=O)c3ccccc3)cc2N)cc1	51*	23	2	-16	4	35
CCOC(=O)C1CCN(C(=O)c2ccco2)CC1	-7	18	2	69*	-7	2
CCCCOC(=O)c1ccc(NC(=O)C(=O)NCc2ccco2)cc1	-2	99*	0	-16	-10	-2
Cc1ccc(S(=O)(=O)NC(=O)N2CCC(C)CC2)cc1	39	22	0	3	50*	4
Cc1nnc(NC(=O)c2ccccc2Oc2ccccc2)s1	-10	0	0	-7	-9	-5
CCOC(=O)N1CCN(C(=O)c2cnn3c(C)c(Cc4ccc(C)cc4)c(C)nc23)CC1	63*	21	0	x	10	4
COc1ccccc1C1C=C(c2ccc(Cl)cc2)Nc2nc(NS(C)(=O)=O)nn21 (stereo not drawn)	-39	9	1	-10	-2	2
O=S(=O)(c1cccs1)N1CCN(CC(O)COc2cccc(Br)c2)CC1 (stereo not drawn)	-9	13	0	x	-1	-4
CC(NC(=O)Nc1nnc(C(F)(F)F)s1)(C(F)(F)F)C(F)(F)F	-1	40*	0	x	3	20
COC(=O)C1=C(C(=O)OC)[C@@H]2N(C)c3ccc(OC)cc3[C@@]23C[C@@H](C(=O)OC)N(S(=O)(=O)c2ccc(OC)cc2)C3=N1	1	3	x	x	-1	1
O=C(O)c1cccc(N/C(=N\S(=O)(=O)c2ccccc2)c2ccccc2)c1	7	7	0	-4	1	2
CN(Cc1ccccc1)CC(O)COc1ccc(CNCCc2ccncc2)cc1 (stereo not drawn)	4	12	0	-4	-5	-2
Cc1cc(C)c(NS(=O)(=O)c2ccc(NC(=O)CCC(=O)O)cc2)c(C)c1	-23	-6	0	-9	0	-2
COc1ccc(NS(=O)(=O)c2cccc(-c3nnc4n3CCCCC4)c2)cc1	-13	19	-1	x	3	-1
CC(C)OCCCNC(=O)CN1C(=O)/C(=C/c2ccccc2)Sc2ccccc21	-13	-3	-1	2	-7	-13
SMILES	hK5 inh	FXIIa inh 1536	Redox H2O2 prof	S1P3 antag	thrombin 1536	FXIa inh 1536
CC(C)c1nc(SCc2c(F)cccc2Cl)c2c(=O)n(C)c(=O)n(C)c2n1	65*	23	-2	-17	15	10
CC(=O)Nc1nc(C2CC2)cc(-c2ccccc2)c1C#N	3	7	0	-9	0	1
CCCOC(=O)c1ccc(Oc2cn[nH]c2-c2ccc(O)cc2O)cc1	-9	3	x	-1	6	4
CCN(CC)c1ccc(/C=N/NS(=O)(=O)c2cccc([N+](=O)[O-])c2)cc1	-10	52*	0	-7	-14	28
CCCOC(=O)c1ccc(Oc2cn[nH]c2-c2ccc(OCC(=O)NN)cc2O)cc1	41*	30	x	-14	13	43*
Cc1ccc2oc(NC(=O)N3CCOCC3)cc(=O)c2c1	3	80*	-2	x	-1	0
COCCNCC(=O)Nc1nc(C)cs1	27	102*	-3	9	14	46*
COc1ccc(C)cc1NC(=O)C(=O)NNC(=O)COc1ccc(Cl)cc1	-18	7	0	6	-3	1
CC1(C)Oc2ccc(C(=O)NC3CCCC3)cc2N(CC(=O)NC2CCCC2)C1=O	10	64*	0	x	1	20
CCCNC(=O)C1CC(c2ccc(C(F)(F)F)cc2)=NO1 (stereo not drawn)	22	20	x	x	21	102*
O=C(CSc1nc(-c2ccccc2)cs1)NCCN1C(=O)CSC1=O	7	8	0	0	-2	1
CCCCNC(=O)C(CC)Sc1nc2sc(C(=O)OC)c(C)c2c(=O)n1N (stereo not drawn)	4	9	-8	x	-4	-4
N#C/C(=N\Nc1ccccc1)C(N)=S	27	107*	x	16	38	35
Cc1cc(C)nc(NN=C(c2ccccc2)c2ccccc2)n1	-19	2	0	7	-6	0
CC1(C)CC2CC(C)(CN2C(=O)Cc2ccccc2)C1 (stereo not drawn)	2	20	1	x	1	10
Cc1cccc(NC(=O)CSc2nnc(-c3ccncc3)n2C)c1	-9	30	0	-14	2	21
Cc1cc(C)n(C(=O)CNc2ccccc2Cl)n1	2	20	0	x	0	7
Cc1cc(C)nc(Nc2ccccc2Br)n1	59*	20	2	-11	45*	20
FC(F)(F)c1cccc(-c2nnc3ccc(C(F)(F)F)cn23)c1	1	6	0	93*	-3	1
O=C(Nc1ccccc1C(=O)N1CCOCC1)C1CC(=O)N(C2CCCC2)C1 (stereo not drawn)	-10	17	0	-48	3	0
C/C(=N/NC(=O)c1ccoc1C)c1ccc(NC(=O)c2ccncc2)cc1	-20	9	0	-15	-4	3
Cc1ccc(NC2=NC3(CCCCC3)N=C(N)N2)c(C)c1	37	13	0	-24	2	45*
COc1ccc(CCNC(=S)NC(=O)c2cc(OC)c(OC)c(OC)c2)cc1OC	1	5	x	1	-2	1
